Published values collected from several papers.
Protocols differ between the studies behind these lines.
Matrix: plasma

With `CCCc1nc2c(C)cc(-c3nc4ccccc4n3C)cc2n1Cc1ccc(-c2ccccc2C(=O)O)cc1` the AUC(0-inf) was 1950 ng·h/mL (male Sprague-Dawley rat; oral; 8 mg/kg; single dose).
For `CCN(CC)Cc1ccc2cc(COC(=O)Nc3ccc(C(=O)NO)cc3)ccc2c1`, the AUC(0-inf) was 8730 ng·h/mL (male Sprague-Dawley rat; oral; 10 mg/kg).
`CC(=O)O[C@@H]1CC[C@@]2(C)[C@@H](CC[C@]3(C)[C@@H]2C(=O)C=C2[C@@H]4[C@@H](C)[C@H](C)CC[C@]4(C)CC[C@]23C)[C@@]1(C)C(=O)O` has an AUC(0-inf) of 50200 ng·h/mL (female Wistar rat; oral; 1 mg/kg; single dose).
`CONC(=O)c1cccc2c1cc(C)n2-c1nc2c(c(NCc3ccccc3)n1)CCCN2` has an AUC(0-inf) of 32.5 ng·h/mL (male Sprague-Dawley rat; intravenous; 1 mg/kg; single dose).
For `COc1nc(-c2cccc(-c3ccccc3)c2C)ccc1CNCCNC(=O)CCCCCCCCCCC(=O)N1CCN(CCNC(=O)c2cc3c(=O)n4cccc(C)c4nc3n(CCc3cccs3)c2=N)CC1`, the AUC(0-inf) was 1640 ng·h/mL (male Sprague-Dawley rat; intravenous; 2 mg/kg).
`Cn1c(=O)c2[nH]cnc2n(C)c1=O` gave an AUC(0-inf) of 32700 ng·h/mL (male Sprague-Dawley rat; intravenous; 11.25 mg/kg).
For `Cc1nc(Nc2ncc(C(=O)Nc3c(C)cccc3Cl)s2)cc(N2CC[C@H](O)C2)n1`, the AUC(0-inf) was 2.71 µM·h (male Sprague-Dawley rat; oral; 5 mg/kg; single dose).
The AUC(0-inf) of `COc1cc(-c2cc(C(C)=O)n3ccccc23)c(OC)cc1Cn1ccnc1` is reported as 4300 ng·h/mL (male Sprague-Dawley rat; intravenous; 5 mg/kg).
For `O=C1CCC(N2Cc3cc(C4CCN(Cc5ccccc5)CC4)ccc3C2=O)C(=O)N1` (stereo not shown), the AUC(0-inf) was 325 ng·h/mL (male Sprague-Dawley rat; intravenous; 1 mg/kg).
`C[C@H]1Oc2cc(cnc2N)-c2c(nn(C)c2C#N)CN(C)C(=O)c2ccc(F)cc21` has an AUC(0-inf) of 3840 ng·h/mL (male Sprague-Dawley rat; oral; 10 mg/kg; single dose).
For `CC[C@@H]([C@H](C)O)n1ncn(-c2ccc(N3CCN(c4ccc(OC[C@@H]5CO[C@@](Cn6cncn6)(c6ccc(F)cc6F)C5)cc4)CC3)cc2)c1=O`, the AUC(0-inf) was 10200 ng·h/mL (Sprague-Dawley rat; oral; 40 mg/kg).
`CC[C@H](C)[C@H](NC(=O)[C@@H]1CCCN1C(=O)CNC(=O)[C@H](Cc1ccccc1)NC(=O)[C@H](CC(N)=O)NC(=O)[C@H](CC(N)=O)NC(=O)[C@H](CO)NC(=O)[C@H](CO)NC(=O)[C@H](Cc1c[nH]cn1)NC(=O)[C@H](CCCNC(=N)N)NC(=O)[C@H](CC(C)C)NC(=O)[C@H](Cc1ccccc1)NC(=O)[C@H](CCC(=O)O)NC(=O)[C@H](C)NC(=O)[C@H](CC(C)C)NC(=O)[C@H](CCCNC(=N)N)NC(=O)[C@H](CCC(N)=O)NC(=O)[C@@H](NC(=O)[C@H](C)NC(=O)[C@@H]1CSSC[C@H](NC(=O)[C@H](CCCCN)NC(=O)CC[C@H](NC(=O)CCCCCCCCCCCCCCCCCCC(=O)O)C(=O)O)C(=O)N[C@@H](CC(N)=O)C(=O)N[C@@H]([C@@H](C)O)C(=O)N[C@@H](C)C(=O)N[C@@H]([C@@H](C)O)C(=O)N1)[C@@H](C)O)C(=O)N[C@@H](CC(C)C)C(=O)N1CCC[C@H]1C(=O)N1CCC[C@H]1C(=O)N[C@H](C(=O)N[C@@H](CC(N)=O)C(=O)N[C@H](C(=O)NCC(=O)N[C@@H](CO)C(=O)N[C@@H](CC(N)=O)C(=O)N[C@H](C(=O)N1CCC[C@H]1C(N)=O)[C@@H](C)O)C(C)C)[C@@H](C)O` has an AUC(0-inf) of 5 µM·h (male Sprague-Dawley rat; subcutaneous; 30 nmol/kg; single dose).
`COc1ccc(N(Cc2csc(-c3ccccc3)n2)C(=O)CCCCCC(=O)NO)cc1` gave an AUC(0-inf) of 32.4 ng·h/mL (female Sprague-Dawley rat; oral; 30 mg/kg).
